We go through 57 compounds from ChEMBL document CHEMBL1153722, “Design, synthesis, and characterization of peptide-based rab geranylgeranyl transferase inhibitors” (J Med Chem, 2009).

Peptide text beside a SMILES is read from it. * marks the point of attachment. Hydrocinnamoyl = O=C(CCc1ccccc1)*; Myristoyl = CCCCCCCCCCCCCC(=O)*; Undecanoyl = CCCCCCCCCCC(=O)*; Lauroyl = CCCCCCCCCCCC(=O)*; Morpholide = C1CN(*)CCO1; Cbz = O=C(OCc1ccccc1)*; NHOH = ON*

For the experiment, the species on record is Rattus norvegicus. As to the kind of experiment: Inhibition of rat recombinant Rab geranylgeranyltransferase at 100 uM in presence of canine Rab7 and rat REP1 NBD-FPP based continuous fluorimetric assay. In short, it runs like this:
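Continuous fluorometric assay in 96/384-well format: 3 μM Rab7, 3 μM REP1, 9 μM NBD-FPP and 400 nM RabGGTase, with or without inhibitor. […] IC50 was calculated from three independent measurements.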
By inhibition is commonly meant the change of the read-out against control, counted positive when it falls. `NCCCC[C@H](NC(=O)CCc1ccccc1)C(=O)N[C@@H](Cc1c[nH]cn1)C(=O)N[C@@H](CO)C(=O)O` (Hydrocinnamoyl-Lys-His-Ser-OH): the inhibition came out at 89%.
The result for `CCCCCc1ccc(CCC(=O)N[C@H](Cc2cnc[nH]2)C(=O)N[C@@H](Cc2ccc(O)cc2)C(=O)N[C@@H](Cc2ccccc2)C(=O)O)cc1` reads 10%.
For `CCCCCCCCCCOc1ccc(C(=O)N[C@@H](Cc2c[nH]cn2)C(=O)N[C@@H](Cc2c[nH]cn2)C(=O)N[C@@H](CO)C(=O)O)cc1` the value was 74%.
The result for `CC(C)[C@H](NC(=O)[C@@H](Cc1ccccc1)NC(=O)c1ccc(-c2ccccc2)cc1)C(=O)N[C@H](C)C(=O)N1CCC[C@H]1C(N)=O` reads 71%; that for `CC(C)C[C@H](NC(=O)[C@H](CO)NC(=O)[C@H](Cc1ccccc1)NC(=O)/C=C/c1ccc(F)cc1)C(N)=O`, 98%.
For `CON(C)C(=O)[C@H](Cc1ccc(O)cc1)NC(=O)CNC(=O)[C@H](Cc1ccc(O)cc1)NC(=O)CCc1ccc(F)cc1`, the inhibition turned out to be 80%.
For `O=C(CCc1ccc(F)cc1)N[C@@H](Cc1ccc(O)cc1)C(=O)NCC(=O)N[C@@H](Cc1ccc(O)cc1)C(=O)Nc1ccc(F)cc1F` the value was 89%.
The result for `COc1ccc(C[C@@H](C(=O)N(C)[C@@H](Cc2ccccc2)C(=O)OCC(=O)O)N(C)C(=O)[C@@H](Cc2ccc(O)cc2)NC(=O)CCc2ccccc2)cc1` reads 47%; that for `O=C(/C=C/c1ccc(F)cc1)N[C@@H](CO)C(=O)NCC(=O)N[C@@H](CO)C(=O)NC1CCCCC1`, 81%.
For `CCCCCCCCCCC(=O)N[C@@H](Cc1c[nH]cn1)C(=O)N[C@@H](Cc1c[nH]cn1)C(=O)N[C@@H](CO)C(=O)Nc1ccccn1` the value was 61%; for `CCCCCCCCCCCCCC(=O)N[C@@H](Cc1ccc(O)cc1)C(=O)N[C@@H](Cc1ccc(O)cc1)C(=O)N[C@@H](Cc1ccc(O)cc1)C(=O)N1CCOCC1` (Myristoyl-Tyr-Tyr-Tyr-Morpholide), 95%.
As to `CN(C(=O)[C@@H](Cc1ccc(O)cc1)NC(=O)OCc1ccccc1)[C@@H](Cc1ccccc1)C(=O)N[C@@H](Cc1ccc(O)cc1)C(=O)O`, the inhibition is 46%.
The result for `NCCCC[C@H](NC(=O)CCc1ccccc1)C(=O)N[C@@H](Cc1c[nH]cn1)C(=O)N[C@@H](CO)C(=O)Nc1ccc(F)cc1F` reads 96%; that for `CC[C@H](C)[C@H](NC(=O)c1ccc(-c2ccccc2)cc1)C(=O)N[C@@H](C(=O)N[C@@H](CCC(N)=O)C(=O)OC)C(C)C`, 94%.
For `NCCCCNC(=O)[C@H](Cc1ccc(O)cc1)NC(=O)[C@H](Cc1ccc(O)cc1)NC(=O)[C@H](Cc1ccc(O)cc1)NC(=O)c1ccc(F)cc1F`, the inhibition is 61%.
For `CC(=O)Nc1cc(C(=O)N2CCC[C@H]2C(=O)N[C@@H](C(=O)N[C@@H](CCC(=O)O)C(=O)NC2CCCCC2)C(C)C)ccc1[N+](=O)[O-]` the value was 117%.
The result for `C[C@H](NC(=O)[C@@H](NC(=O)c1ccc(-c2ccccc2)cc1)[C@@H](C)O)C(=O)N[C@@H](CCC(N)=O)C(=O)NNc1ccccc1` reads 96%.
The result for `CCCCOC(=O)[C@H](Cc1ccc(O)cc1)NC(=O)CNC(=O)[C@H](Cc1ccc(O)cc1)NC(=O)CCc1ccc(F)cc1` reads 47%; that for `CCCCCc1ccc(/C=C/C(=O)N[C@H](Cc2cnc[nH]2)C(=O)N[C@@H](Cc2ccc(O)cc2)C(=O)N[C@@H](Cc2ccccc2)C(=O)O)cc1`, 17%; that for `O=C(CCc1ccc(F)cc1)N[C@@H](Cc1ccc(O)cc1)C(=O)NCC(=O)N[C@@H](Cc1ccc(O)cc1)C(=O)Nc1ccccc1`, 99%.
Turning to `CCCCCCCCCCC(=O)N[C@@H](Cc1c[nH]cn1)C(=O)N[C@@H](Cc1ccccc1)C(=O)N[C@@H](Cc1ccc(O)cc1)C(=O)Nc1ccccc1N`, the inhibition turned out to be 34%.
As to `C[C@@H](O)[C@H](NC(=O)/C=C/c1ccccc1)C(=O)N[C@@H](Cc1ccccc1)C(=O)N[C@@H](CCC(N)=O)C(=O)NC1CCCCC1`, the inhibition was 75%.
For `CCCCCc1ccccc1CCC(=O)N[C@H](Cc1cnc[nH]1)C(=O)N[C@@H](Cc1ccc(O)cc1)C(=O)N[C@@H](Cc1ccccc1)C(=O)O` the value was 37%.
For `O=C(N[C@@H](Cc1ccc(O)cc1)C(=O)N[C@@H](Cc1ccc(O)cc1)C(=O)N[C@@H](Cc1ccc(O)cc1)C(=O)Nc1ccc(F)cc1F)c1ccc(F)cc1F` the value was 97%.
As for `NC(=O)[C@H](Cc1ccc(O)cc1)NC(=O)CCNC(=O)[C@H](Cc1c[nH]cn1)NC(=O)OCc1ccccc1`, the inhibition was determined as 89%.
For `CC(C)C[C@H](NC(=O)[C@H](CO)NC(=O)[C@H](Cc1ccccc1)NC(=O)c1ccc(-c2ccccc2)cc1)C(=O)OCCCl` the value was 53%.
The result for `COC(=O)[C@H](CCC(N)=O)NC(=O)[C@H](Cc1ccccc1)NC(=O)[C@@H](NC(=O)/C=C/c1ccccc1)[C@@H](C)O` reads 92%; that for `C=CCCCOC(=O)[C@H](CCC(N)=O)NC(=O)[C@H](Cc1ccccc1)NC(=O)[C@@H](NC(=O)/C=C/c1ccccc1)[C@@H](C)O`, 102%.
The result for `O=C(CNC(=O)[C@H](Cc1ccc(O)cc1)NC(=O)c1ccc(F)cc1)N[C@@H](Cc1ccc(O)cc1)C(=O)NCc1ccccc1` reads 60%; that for `O=C(CNC(=O)[C@H](Cc1ccc(O)cc1)NC(=O)c1ccc(F)cc1)N[C@@H](Cc1ccc(O)cc1)C(=O)OCCCl`, 55%.
Regarding `C=CCCCCCCCCCOC(=O)[C@H](CO)NC(=O)[C@H](Cc1ccccc1)NC(=O)[C@H](CO)NC(=O)/C=C/c1ccc(F)cc1`, the inhibition is 87%.
For `NC(=O)CC[C@H](NC(=O)[C@H](Cc1ccccc1)NC(=O)CNC(=O)CCc1ccccc1)C(=O)Nc1ccc(F)cc1F` the value was 93%.
For `CC[C@H](C)[C@H](NC(=O)CCc1ccc(F)cc1)C(=O)N[C@@H](C)C(=O)N[C@@H](CCC(N)=O)C(=O)Nc1cccc(Br)n1` the value was 92%; for `O=C(CCc1ccc(F)cc1)N[C@@H](Cc1ccc(O)cc1)C(=O)NCC(=O)N[C@@H](Cc1ccc(O)cc1)C(=O)OCCCl`, 50%; for `C[C@H](NC(=O)[C@@H](NC(=O)c1ccc(-c2ccccc2)cc1)[C@@H](C)O)C(=O)N[C@@H](CCC(=O)O)C(=O)O`, 96%.
For `O=C(CNC(=O)c1coc(-c2ccccc2)n1)NCC(=O)N[C@@H](Cc1c[nH]cn1)C(=O)Nc1ccc(F)cc1F` the value was 112%.
As for `O=C(CNC(=O)[C@H](Cc1c[nH]cn1)NC(=O)OCc1ccccc1)N[C@@H](Cc1ccc(O)cc1)C(=O)O` (Cbz-His-Gly-Tyr-OH), the inhibition amounted to 75%.
For `O=C(CNC(=O)[C@H](Cc1c[nH]cn1)NC(=O)OCc1ccccc1)N[C@@H](Cc1ccc(O)cc1)C(=O)NCCCn1ccnc1` the value was 85%; for `CCCCCCCCCCCC(=O)N[C@@H](Cc1c[nH]cn1)C(=O)N[C@@H](Cc1ccccc1)C(=O)N[C@@H](Cc1ccc(O)cc1)C(=O)NO` (Lauroyl-His-Phe-Tyr-{NHOH}), 89%.
The result for `CCC/C=C/c1cccc(/C=C/C(=O)N[C@H](Cc2cnc[nH]2)C(=O)N[C@@H](Cc2ccc(O)cc2)C(=O)N[C@@H](Cc2ccccc2)C(=O)O)c1` reads 59%; that for `NCCCC[C@H](NC(=O)CCc1ccccc1)C(=O)N[C@@H](Cc1c[nH]cn1)C(=O)N[C@@H](CO)C(=O)NCc1cccc(F)c1`, 96%.
Turning to `C[C@H](NC(=O)/C=C/c1ccc(F)cc1)C(=O)NCC(=O)N[C@@H](Cc1ccc(O)cc1)C(=O)O`, the inhibition is 76%.
The result for `C=CCCCCCCCCCOC(=O)[C@H](CO)NC(=O)CNC(=O)[C@H](Cc1ccccc1)NC(=O)c1coc(-c2ccccc2)n1` reads 5%; that for `C[C@H](NC(=O)[C@@H](NC(=O)c1ccc(-c2ccccc2)cc1)[C@@H](C)O)C(=O)N[C@@H](CCC(N)=O)C(=O)Nc1ccc(F)c(Cl)c1`, 100%.
For `C=CCCCCCCCCCOC(=O)[C@H](CC(C)C)NC(=O)[C@H](COC(C)(C)C)NC(=O)[C@H](Cc1ccccc1)NC(=O)CCc1ccccc1` the value was 108%.
The result for `O=C(CCc1ccc(F)cc1)N[C@@H](Cc1ccc(O)cc1)C(=O)NCC(=O)N[C@@H](Cc1ccc(O)cc1)C(=O)NC1CCCCC1` reads 88%; that for `NCCOC(=O)[C@H](Cc1ccc(O)cc1)NC(=O)CCNC(=O)[C@H](Cc1c[nH]cn1)NC(=O)OCc1ccccc1`, 100%.
Take `CCCCCCCCCCC(=O)N[C@@H](Cc1c[nH]cn1)C(=O)N[C@@H](Cc1ccccc1)C(=O)N[C@@H](Cc1ccc(O)cc1)C(N)=O` (Undecanoyl-His-Phe-Tyr-NH2): the inhibition was 45%.
For `CC(C)C[C@H](NC(=O)/C=C/c1ccccc1)C(=O)N[C@@H](Cc1ccccc1)C(=O)N[C@@H](Cc1ccccc1)C(=O)Nc1ccc(F)cc1F` the value was 93%; for `CC(C)C[C@H](NC(=O)[C@H](COC(C)(C)C)NC(=O)[C@H](Cc1ccccc1)NC(=O)c1ccc(-c2ccccc2)cc1)C(=O)O`, 81%.
The result for `CCCCCCCCCCCOc1ccc(C(=O)N[C@@H](Cc2c[nH]cn2)C(=O)N[C@@H](Cc2ccc(O)cc2)C(=O)N[C@@H](Cc2ccccc2)C(=O)O)cc1` reads 75%; that for `CCCCCCCCCCC(=O)N[C@@H](CC1=NCN=C1)C(=O)N[C@@H](Cc1c[nH]cn1)C(=O)N[C@@H](Cc1ccc(O)cc1)C(=O)Nc1ccccc1N`, 74%.
The result for `CC(C)[C@H](NC(=O)c1coc(-c2ccccc2)n1)C(=O)NCC(=O)N[C@@H](Cc1c[nH]cn1)C(=O)Nc1ccc(F)cc1F` reads 55%; that for `O=C(CNC(=O)[C@@H]1CCCN1C(=O)c1coc(-c2ccccc2)n1)N[C@@H](Cc1c[nH]cn1)C(=O)Nc1ccc(F)cc1F`, 87%.
Take `CC#CCOC(=O)[C@H](Cc1ccccc1)NC(=O)[C@H](Cc1ccccc1)NC(=O)[C@H](CC(C)C)NC(=O)/C=C/c1ccccc1`: the inhibition is 61%.
The result for `CC(C)C[C@H](NC(=O)[C@H](COC(C)(C)C)NC(=O)[C@H](Cc1ccccc1)NC(=O)/C=C/c1ccc(F)cc1)C(N)=O` reads 83%.
The result for `CON(C)C(=O)[C@H](CC(C)C)NC(=O)[C@H](CO)NC(=O)[C@H](Cc1ccccc1)NC(=O)/C=C/c1ccc(F)cc1` reads 71%.
